Data reported in ChEMBL document CHEMBL1151761, “Radiohalogenated prostate-specific membrane antigen (PSMA)-based ureas as imaging agents for prostate cancer” (J Med Chem, 2008).

Columns and labels:
Type in all cases: ADME, organism-based
Liver [1] = assay: Biodistribution in liver of PSMA expressing human PC3 PIP and PSMA deficient human PC3 flu cells xenografted SCID mouse at 2 uCi, iv after 60 mins; conditions: in vivo, 1 h
Stomach = assay: Biodistribution in stomach of PSMA expressing human PC3 PIP and PSMA deficient human PC3 flu cells xenografted SCID mouse at 2 uCi, iv after 60 mins; conditions: in vivo, 1 h
Pancreas = assay: Biodistribution in pancreas of PSMA expressing human PC3 PIP and PSMA deficient human PC3 flu cells xenografted SCID mouse at 2 uCi, iv after 60 mins; conditions: in vivo, 1 h
Kidney = assay: Biodistribution in kidney of PSMA expressing human PC3 PIP and PSMA deficient human PC3 flu cells xenografted SCID mouse at 2 uCi, iv after 60 mins; conditions: in vivo, 1 h
Muscle tissue [2] = assay: Biodistribution in muscle of PSMA expressing human PC3 PIP and PSMA deficient human PC3 flu cells xenografted SCID mouse at 2 uCi, iv after 60 mins; conditions: in vivo, 1 h
[3] = Biodistribution in large intestine of PSMA expressing human PC3 PIP and PSMA deficient human PC3 flu cells xenografted SCID mouse at 2 uCi, iv after 60 mins; conditions: in vivo, 1 h
Procedure, shortened: (§1)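 Male SCID mice carried subcutaneous PSMA+ PC-3 PIP (left shoulder) and PC-3 flu (right shoulder) xenografts, 1-5 × 10^6 cells in HBSS, and were used at 3-5 mm tumor diameter. Tail-vein injection of 2 µCi radioligand; four mice per time point, killed by cervical dislocation. %ID/g from a standard dilution of the dose, decay-corrected, mean ± SD; PIP tumor:organ ratios.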

Urinary bladder [4] = assay: Biodistribution in bladder of PSMA expressing human PC3 PIP and PSMA deficient human PC3 flu cells xenografted SCID mouse at 2 uCi, iv after 60 mins; conditions: in vivo, 1 h
[5] = Biodistribution in PC3 PIP tumor of PSMA expressing human PC3 PIP and PSMA deficient human PC3 flu cells xenografted SCID mouse at 2 uCi, iv after 60 mins; conditions: in vivo, 1 h
Heart [6] = assay: Biodistribution in heart of PSMA expressing human PC3 PIP and PSMA deficient human PC3 flu cells xenografted SCID mouse at 2 uCi, iv after 2 hrs; conditions: in vivo
Muscle tissue [7] = assay: Biodistribution in muscle of PSMA expressing human PC3 PIP and PSMA deficient human PC3 flu cells xenografted SCID mouse at 2 uCi, iv after 2 hrs; conditions: in vivo
[8] = Biodistribution in large intestine of PSMA expressing human PC3 PIP and PSMA deficient human PC3 flu cells xenografted SCID mouse at 2 uCi, iv after 2 hrs; conditions: in vivo; procedure, shortened: as §1
Heart [9] = assay: Biodistribution in heart of PSMA expressing human PC3 PIP and PSMA deficient human PC3 flu cells xenografted SCID mouse at 2 uCi, iv after 5 hrs; conditions: in vivo
Liver [10] = assay: Biodistribution in liver of PSMA expressing human PC3 PIP and PSMA deficient human PC3 flu cells xenografted SCID mouse at 2 uCi, iv after 5 hrs; conditions: in vivo
Spleen = assay: Biodistribution in spleen of PSMA expressing human PC3 PIP and PSMA deficient human PC3 flu cells xenografted SCID mouse at 2 uCi, iv after 5 hrs; conditions: in vivo
Urinary bladder [11] = assay: Biodistribution in bladder of PSMA expressing human PC3 PIP and PSMA deficient human PC3 flu cells xenografted SCID mouse at 2 uCi, iv after 5 hrs; conditions: in vivo
[12] = Biodistribution in PC3 PIP tumor of PSMA expressing human PC3 PIP and PSMA deficient human PC3 flu cells xenografted SCID mouse at 2 uCi, iv after 5 hrs; conditions: in vivo
[13] = Ratio of drug level in tumor to small intestine of human PSMA expressing PC3 PIP and PSMA deficient human PC3 flu cells xenografted SCID mouse at 2 uCi, iv after 30 mins; conditions: in vivo, 0.5 h
Procedure, shortened: (§2)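 Male SCID mice carried subcutaneous xenografts: PSMA+ PC-3 PIP behind the left shoulder and PSMA− PC-3 flu behind the right, 1–5 × 10^6 cells in HBSS. Mice were used at 3–5 mm tumor diameter. 2 μCi was given by tail vein, and 4 mice per time point were killed by cervical dislocation. %ID/g came from a standard dilution of the dose, decay-corrected. Ratio is PIP tumor %ID/g to organ %ID/g.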

[14] = Ratio of drug level in tumor to bladder of human PSMA expressing PC3 PIP and PSMA deficient human PC3 flu cells xenografted SCID mouse at 2 uCi, iv after 30 mins; conditions: in vivo, 0.5 h; procedure, shortened: as §1
[15] = Ratio of drug level in tumor to lung of human PSMA expressing PC3 PIP and PSMA deficient human PC3 flu cells xenografted SCID mouse at 2 uCi, iv after 60 mins; conditions: in vivo, 1 h; procedure, shortened: as §1
[16] = Ratio of drug level in tumor to kidney of human PSMA expressing PC3 PIP and PSMA deficient human PC3 flu cells xenografted SCID mouse at 2 uCi, iv after 60 mins; conditions: in vivo, 1 h; procedure, shortened: as §1
[17] = Ratio of drug level in tumor to large intestine of human PSMA expressing PC3 PIP and PSMA deficient human PC3 flu cells xenografted SCID mouse at 2 uCi, iv after 60 mins; conditions: in vivo, 1 h; procedure, shortened: as §1
[18] = Ratio of drug level in tumor to liver of human PSMA expressing PC3 PIP and PSMA deficient human PC3 flu cells xenografted SCID mouse at 2 uCi, iv after 2 hrs; conditions: in vivo; procedure, shortened: as §1
[19] = Ratio of drug level in tumor to spleen of human PSMA expressing PC3 PIP and PSMA deficient human PC3 flu cells xenografted SCID mouse at 2 uCi, iv after 2 hrs; conditions: in vivo; procedure, shortened: as §2
[20] = Ratio of drug level in tumor to kidney of human PSMA expressing PC3 PIP and PSMA deficient human PC3 flu cells xenografted SCID mouse at 2 uCi, iv after 2 hrs; conditions: in vivo; procedure, shortened: as §1
[21] = Ratio of drug level in tumor to bladder of human PSMA expressing PC3 PIP and PSMA deficient human PC3 flu cells xenografted SCID mouse at 2 uCi, iv after 2 hrs; conditions: in vivo; procedure, shortened: as §1
[22] = Ratio of drug level in tumor to blood of human PSMA expressing PC3 PIP and PSMA deficient human PC3 flu cells xenografted SCID mouse at 2 uCi, iv after 30 mins
Procedure, shortened: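 Male SCID mice carried subcutaneous xenografts of PSMA+ PC-3 PIP cells behind the left shoulder and PSMA− PC-3 flu cells behind the right (1–5 × 10^6 cells in HBSS), used at a tumour diameter of 3–5 mm. Each mouse received 2 μCi of radioiodinated tracer via the tail vein. Tissues were harvested at each time point for %ID/g against a standard dilution of the dose, decay-corrected. Ratios are PIP tumour:organ.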

[23] = Ratio of drug level in tumor to heart of human PSMA expressing PC3 PIP and PSMA deficient human PC3 flu cells xenografted SCID mouse at 2 uCi, iv after 5 hrs; conditions: in vivo; procedure, shortened: as §1
[24] = Ratio of drug level in tumor to pancreas of human PSMA expressing PC3 PIP and PSMA deficient human PC3 flu cells xenografted SCID mouse at 2 uCi, iv after 5 hrs; conditions: in vivo; procedure, shortened: as §2
[25] = Ratio of drug level in tumor to large intestine of human PSMA expressing PC3 PIP and PSMA deficient human PC3 flu cells xenografted SCID mouse at 2 uCi, iv after 5 hrs; conditions: in vivo; procedure, shortened: as §1

With O=C(O)CC[C@H](NC(=O)N[C@@H](CCCCNC(=O)c1ccc([18F])cc1)C(=O)O)C(=O)O the Drug uptake (Liver [1]) was 5.8 % ID/g, the Drug uptake (Stomach) was 0.25 % ID/g and the Drug uptake (Pancreas) was 0.3 % ID/g. For the same compound, the Drug uptake (Kidney) was 48 % ID/g, the Drug uptake (Muscle tissue [2]) was 0.5 % ID/g and the Drug uptake [3] was 0.5 % ID/g. The Drug uptake (Urinary bladder [4]) was 17 % ID/g, the Drug uptake [5] was 6.4 % ID/g and the Drug uptake (Heart [6]) was 0.15 % ID/g. It also gave a Drug uptake (Muscle tissue [7]) of 0.2 % ID/g, a Drug uptake [8] of 0.2 % ID/g and a Drug uptake (Heart [9]) of 0.03 % ID/g. The Drug uptake (Liver [10]) was 1 % ID/g, the Drug uptake (Spleen) was 1 % ID/g and the Drug uptake (Urinary bladder [11]) was 5.2 % ID/g. For the same compound, the Drug uptake [12] was 3.5 % ID/g, the Ratio [13] was 5 and the Ratio [14] was 1. It also gave a Ratio [15] of 13, a Ratio [16] of 0.1 and a Ratio [17] of 13. For the same compound, the Ratio [18] was 0.3, the Ratio [19] was 1 and the Ratio [20] was 0.1. For the same compound, the Ratio [21] was 0.3, the Kp at 0.5 h [22] was 3 and the Ratio [23] was 117. It also gave a Ratio [24] of 70 and a Ratio [25] of 6.
